Data as given in PMC8429223 (Biomedicine & pharmacotherapy = Biomedecine & …, 2021).

How the values were obtained:
MDA-MB-231 cells [1] = experiment: Colony formation assay; assay type: cell-based, human
Method in brief: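 MDA-MB-231 cells were seeded at 1.5 x 10⁵/well and left 48 h to attach. After medium change, cells were exposed to test compound or 0.1% DMSO for 6–72 h. They were then harvested and re-plated at 250 cells/well (n=6) in compound-free medium for 13 days. Staining was 0.5% crystal violet in methanol, 40 min at RT. Colonies of ≥25 cells were counted by hand and expressed as % of vehicle; one-way ANOVA.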

breast CSCs = conditions: cited from earlier work
MCF 10A cells = experiment: MTT cell viability assay, MCF 10A; assay type: cell-based; conditions: Homo sapiens, 96 h, read-out: MCF 10A IC50
Method in brief: (§1)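 Cells were seeded in complete medium, MDA-MB-231 at 2 x 10³ and MCF 10A at 2 x 10⁴ cells/well. After 24 h they were exposed to test compound up to 10 μM, or 0.1% DMSO, for 72 h (MDA-MB-231) or 96 h (MCF 10A). MTT (5 mg ml⁻¹) was added for 4 h at 37°C, 5% CO₂, then formazan was dissolved in DMSO with 10 min shaking and read at 540 nm. IC50 by non-linear regression; mean ± SD (n = 4).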

[2] = tested on: CD44+/CD24-/low cells of MDA-MB-231 organoids; experiment: CD44/CD24 cell surface markers by flow cytometry, organoids; assay type: cell-based, human; conditions: 2.5 μM 1 or 0.5 μM 17, 48 h
Method in brief: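 MDA-MB-231 organoids were made from 20 μl droplets of 1:4 complete Mammocult:Matrigel holding 10⁴ cells each. Droplets were set 1 h at 37°C, grown static 4 days with half-medium feeds every other day, then shaken at 90 rpm. One dissected organoid per 1 ml Mammocult was treated 48 h (vehicle 0.1% DMSO), then dispersed in enzyme-free dissociation buffer with 0.2% NDA. Cells were stained with FITC-anti-CD24 (1:100) and PE-anti-CD44 (1:200) for 30 min in the dark, then PI/RNase. Viable PI-negative cells were gated against isotype control; mean ± SD (n=3).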

primary ALL-5 cells = experiment: MTT cell viability assay, primary ALL-5; assay type: cell-based; conditions: Homo sapiens, ALL5, 120 h, read-out: ALL-5 IC50
Method in brief: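 Primary ALL-5 cells (patient bone-marrow-derived) were kept in supplemented IMDM at 1–3 x 10⁶ cells ml⁻¹ and plated at 10⁵ cells/well. They were treated 120 h with a test compound series or 0.1% DMSO. MTT (5 mg ml⁻¹) was added for 24 h at 37°C, then 10% SDS in 0.01 M HCl for a further 24 h; absorbance 540 nm. IC50 by non-linear regression; mean ± SD (n = 4).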

MDA-MB-231 cells [3] = experiment: Cell cycle / sub-G1 DNA analysis by flow cytometry; assay type: cell-based, human; conditions: 30 μM SAL, 24 h (20 μM not significant)
[4] = tested on: EMT marker mRNA in MDA-MB-231 cells; experiment: qRT-PCR analysis of EMT markers; assay type: cell-based, human; conditions: ½ IC50, 24 h, vs untreated controls
Method in brief: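 MDA-MB-231 cells (0.7–2.2 x 10⁶ per 100 mm dish) were exposed 24 h to test compound or 0.1% v/v DMSO vehicle. Cells were trypsin-released and washed in PBS before RNA work. Transcript levels were measured by qRT-PCR and calculated relative to GAPDH by the ΔΔCt method; unpaired t test with Welch's correction.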

[5] = doses of 200–250 μg kg−1; cited from earlier work
[6] = tested on: Bak and LC3-II in MDA-MB-231 cells; experiment: Immunoblot analysis, cell monolayer; assay type: cell-based, human
Method in brief: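 Monolayers of MDA-MB-231 (2.2 x 10⁶ cells/100 mm dish) were treated 24 or 48 h with test compound or 0.1% DMSO, ± 100 μM Z-VAD-FMK. Cells were trypsin-harvested, snap-frozen and lysed in 25 mM HEPES pH 7.5, 300 mM NaCl, 0.1% Triton X-100 with protease/phosphatase inhibitors. Blots were blocked in 5% milk/TBS-T 1 h at RT, then probed overnight at 4°C: Bak and LC3B 1:1000, GAPDH 1:10000 loading control; HRP anti-rabbit 1:5000. Band intensities were normalised to GAPDH as fold of control; mean ± SD (n=3).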

MDA-MB-231 cells [7] = experiment: MTT cell viability assay, MDA-MB-231; assay type: cell-based, human; conditions: single agent, MDA-MB-231, MTT
Method in brief: as §1

Row | IC50 (MDA-MB-231 cells [7]) [µM] | Compound | inhibition of colony growth (MDA-MB-231 cells [1]; 48 h treatment at ½ IC50) [%] | inhibition of colony growth (MDA-MB-231 cells [1]; 72 h treatment at ½ IC50) [%] | potency in reducing viability of breast CSCs relative to paclitaxel (breast CSCs) [times] | IC50 (MCF 10A cells) [nM] | percentage of CD44+/CD24-/low cells [2] | IC50 (primary ALL-5 cells) [µM] | sub-G1 DNA content (MDA-MB-231 cells [3]) | E-cadherin mRNA [4] | Snail-2 mRNA [4] | Vimentin mRNA [4] | tolerability in cancer patients [5] | LC3-II (14 kDa) expression vs. untreated control ([6]; 5 x IC50 (25 μM 1, 14 μM 2, 5 μM 17), 24 h) | Bak expression vs. control ([6]; 5 x IC50, 24 h and 48 h, monolayer)
1 | – | CC[C@@H](C(=O)[C@@H](C)[C@@H](O)[C@H](C)[C@@H]1O[C@@H]([C@@H](CC)C(=O)O)CC[C@@H]1C)[C@H]1O[C@]2(C=C[C@@H](O)[C@]3(CC[C@@](C)([C@H]4CC[C@](O)(CC)[C@H](C)O4)O3)O2)[C@H](C)C[C@@H]1C [SAL (1), salinomycin] | 84 | 90 | ~100 | 100 ± 20 | modest, but significant reduction | 5.8 ± 1.7 | statistically significant sub-G1 DNA content | downregulated | upregulated | upregulated | well tolerated | significant upregulation | very modest, but statistically significant, increase
2 | 142 | O=C(NO)c1ccccc1 [benzhydroxamic acid] | – | – | – | – | – | – | – | – | – | – | – | – | –
